SENP1 inh = inhibitors of human SENP1 SUMO protease catalytic domain. AID 624204. Q9P0U3. 360,000 compounds, 0.21% hits. inhibition, % at 10 µM. recombinant SENP1 catalytic domain, CyPet-SUMO1-YPet FRET cleavage;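 active = inhibition at least 30% at 10 µM, raw YFP signal under a set limit, fluorescence ratio 0.5 to 1.5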
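Compound: 10 µM single point, 0.5% DMSO; Test system: hSENP1 catalytic domain, recombinant; Timing: 50 min reaction at room temperature; Technique: FRET, CFP and YFP emission; Control set: no-enzyme wells low, DMSO-plus-enzyme wells high control.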
ADAM17 inh = ADAM17 inhibition, QFRET primary screen; recombinant ADAM17, EDANS/DABCYL FRET peptide cleavage; AID 720648; P78536; 370,000 compounds, 0.83% hits; inhibition, % at 6.95 µM;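 active = inhibition above the mean of compounds lying between control limits plus 3 SD, set per campaign, cut at about 8.5% in these data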
FAS TE block = blocks the thioesterase domain of human fatty acid synthase | recombinant FAS-TE, OMFH fluorogenic substrate, fluorescence endpoint | P49327 | AID 602261 | 360,000 compounds, 0.67% hits | inhibition, % at 15 µM;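 active = compounds whose normalised, plate-corrected inhibition of enzyme fluorescence in the single-dose primary screen is 50% or more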
ADAM10 inh = inhibits human ADAM10 | 370,000 compounds, 0.62% hits | inhibition, % at 7 µM | O14672 | recombinant ADAM10, EDANS/DABCYL FRET peptide cleavage, 3 h;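 active = inhibition above a per-campaign cutoff equal to the mean of compounds falling between control-based bounds plus 3 SD, cut at about 20% in these data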
Target sequence (O14672 214-748 limits assumed): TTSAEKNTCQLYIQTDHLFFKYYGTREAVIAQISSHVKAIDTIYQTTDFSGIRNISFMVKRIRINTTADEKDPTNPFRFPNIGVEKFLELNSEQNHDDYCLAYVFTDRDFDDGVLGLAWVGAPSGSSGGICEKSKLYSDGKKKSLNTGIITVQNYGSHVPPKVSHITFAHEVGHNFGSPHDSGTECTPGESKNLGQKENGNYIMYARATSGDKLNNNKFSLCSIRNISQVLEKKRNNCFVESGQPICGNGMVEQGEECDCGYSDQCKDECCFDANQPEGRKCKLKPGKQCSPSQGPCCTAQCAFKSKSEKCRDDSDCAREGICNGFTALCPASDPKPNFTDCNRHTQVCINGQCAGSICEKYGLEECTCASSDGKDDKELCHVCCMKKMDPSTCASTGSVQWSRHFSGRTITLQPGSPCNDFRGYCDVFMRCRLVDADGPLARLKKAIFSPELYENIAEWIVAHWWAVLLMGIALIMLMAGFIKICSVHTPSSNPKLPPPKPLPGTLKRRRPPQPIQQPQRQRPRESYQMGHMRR
Hits are given with their value; 0 = inactive; - = not tested or not shown. Rows were chosen to be rich in hits. Some 1.9% of all compounds tested hit in one or more screens of this group.

SMILES	SENP1 inh	ADAM17 inh	FAS TE block	ADAM10 inh
COC(=O)[C@H]1[C@H]2C[C@@H]3c4[nH]c5cc(OC)ccc5c4CCN3C[C@H]2C[C@@H](OC(=O)c2ccc(N)cc2)[C@@H]1OC	0	0	0	0
COc1cc(/C=C2\SC(=S)N(NS(=O)(=O)c3ccc(C)cc3)C2=O)cc(OC)c1OC	0	0	0	0
O=C1c2cccc3cc([N+](=O)[O-])cc(c23)C(=O)N1CCN1CCCC1	70	0	0	0
O=C(CN1C(=O)C2(OCCCO2)c2ccccc21)NCc1ccccc1Cl	-	0	-	0
COc1ccc(C(=O)N/C(=C\c2ccc(Cl)cc2)C(=O)NCCN2CCOCC2)cc1	0	0	0	0
COc1cc(/C=C2\SC(N)=NC2=O)ccc1O	40	0	0	0
CCN(CC)S(=O)(=O)c1ccc(NC(=O)Nc2cccc(C(F)(F)F)c2)cc1	0	14	0	39
Cc1cc(O)c(C=O)c2c1C(=O)Oc1c(CO)c(O)c3c(c1O2)C(O)OC3=O (configuration not stated)	30	-	0	-
O=C1CCCC2=C1Sc1ccccc1N2	52	0	0	0
COc1ccc2c(c1)CCCN2C(=O)C1CCCN(S(=O)(=O)c2ccc(Cl)s2)C1 (configuration not stated)	-	0	-	0
COc1ccc(CN2C(C(=O)NC3CCCC3)CSCCS2(=O)=O)cc1 (configuration not stated)	-	0	-	0
Nc1ccccc1Nc1ccccc1	49	0	0	0
Clc1ccc(-c2ccc(C=Nc3ccc(N4CCOCC4)cc3)o2)cc1	0	0	0	0
Cc1ccc(-c2nc3ccccc3[nH]2)s1	59	0	0	0
COc1ccc(-c2ccc(NS(=O)(=O)c3cc([N+](=O)[O-])c(C)c([N+](=O)[O-])c3)cc2)nn1	0	0	59	0
COc1cc(/C=C2/SC(=S)N(c3c(C)n(C)n(-c4ccccc4)c3=O)C2=O)ccc1O	46	0	0	0
CC(=O)Nc1ccc(S(=O)(=O)Nc2ccc3nc(C)sc3c2)cc1	0	0	0	0
Cc1ccc(N=C2NC(=O)/C(=C/c3cccs3)S2)cc1C	36	0	0	0
COc1ccc(CCNC(=O)C2CC(c3ccc([N+](=O)[O-])cc3)=NO2)cc1 (configuration not stated)	0	0	0	0
CCOc1ccc(Cl)cc1/C=N/O	0	0	0	0
COC(=O)[C@]1(CC(C)C)N[C@H](c2ccc(-c3ccc(Cl)c(Cl)c3)cc2)[C@@H]2C(=O)N(C)C(=O)[C@@H]21	0	0	61	0
O=C(Nc1ccc(F)c(F)c1)c1cc(S(=O)(=O)N2CCN(c3ccccn3)CC2)ccc1F	0	9.6	0	0
O=S1(=O)c2ccc(Br)cc2OC[C@@H](Cc2ccccc2)N1Cc1cn(CCC2OCCO2)nn1	-	0	-	0
COc1ccc(C(=O)N/N=C(/C)c2cccc(NC(=O)c3ccccc3F)c2)cc1	0	0	0	0
CN(CC(=O)Nc1ccccc1Cl)C(=O)COC(=O)c1cc([N+](=O)[O-])ccc1N1CCOCC1	0	0	0	0
SMILES	SENP1 inh	ADAM17 inh	FAS TE block	ADAM10 inh
N#CNc1nc(O)cc(=O)[nH]1	29	-	0	-
COc1cc(/C=C2\N=C3CCCCCN3C2=O)ccc1O	37	0	0	0
COc1cc(/C=C2\SC(=S)N(NS(=O)(=O)c3ccc(C)cc3)C2=O)ccc1O	91	0	0	0
O=C1C=CC(=Nc2ccc3c(c2)C(=O)c2ccccc2-3)O1	0	12	0	0
O=[N+]([O-])c1ccc2c(c1)nnn2-c1ccccc1	0	0	0	0
CCOc1ccc2nc(N3C(=O)/C(=C/c4ccc(Cl)cc4)NC3=S)sc2c1	33	0	0	0
CCOc1cc(/C=C2\SC(=S)N(NS(=O)(=O)c3ccc(C)cc3)C2=O)ccc1O	83	0	0	0
OC(COCC(F)(F)C(F)(F)C(F)(F)C(F)F)Cn1c2ccc(Cl)cc2c2cc(Cl)ccc21 (configuration not stated)	0	-	56	-
O=C(NC1CCCCN(Cc2cccc(C(F)(F)F)c2)C1=O)c1ccc(Cl)c(Cl)c1 (configuration not stated)	-	0	-	0
Cc1cccc(N2CCN(C(=O)c3ccc4c(c3)NC(=O)C(CSCc3cccc(F)c3)N4)CC2C)c1 (configuration not stated)	0	0	0	0
COCC(=O)Nc1cc([N+](=O)[O-])ccc1OC	0	0	0	0
Cc1ccc(S(=O)(=O)NCC2NCCc3ccccc32)cc1 (configuration not stated)	0	0	0	0
O=c1cc2c(=O)oc3cc(O)c(O)oc3c2c(O)c1O	30	0	0	0
COC(=O)c1ccc(-c2nc3cc(Cl)c(N)cc3s2)cc1	0	0	0	0
Cc1ccccc1C(C(=O)NC1CCCC1)N(C(=O)Cc1cccs1)c1ccc2c(c1)OCCO2 (configuration not stated)	0	0	54	0

Screening data deposited in PubChem by several laboratories.
